Screening data (PubChem)
A selection: hits, their analogues and other compounds. The true share with any hit is near 2.9%.
mABHD4 FP: inhibitors of mouse ABHD4 | inhibition, % at 8.92 µM | AID 720543 | Q8VD66 | 0.54% of 370,000 active | purified mABHD4, FP-Rh probe fluorescence polarization;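 active = inhibition exceeding the mean over every tested compound plus 3 SD, cut at about 30% in these data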
Target sequence (Q8VD66 whole entry, looked up): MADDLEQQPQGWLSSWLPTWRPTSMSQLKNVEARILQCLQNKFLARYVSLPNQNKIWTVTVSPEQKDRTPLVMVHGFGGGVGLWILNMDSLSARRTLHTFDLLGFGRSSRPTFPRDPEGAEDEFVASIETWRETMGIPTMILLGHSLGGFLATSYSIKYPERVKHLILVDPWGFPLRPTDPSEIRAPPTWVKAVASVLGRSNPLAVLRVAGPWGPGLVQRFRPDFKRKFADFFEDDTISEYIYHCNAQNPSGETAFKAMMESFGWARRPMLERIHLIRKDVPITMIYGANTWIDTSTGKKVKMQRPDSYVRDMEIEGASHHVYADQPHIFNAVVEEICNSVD
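Assay system: mouse ABHD4 enzyme, wild type / Also added: fluorescent activity-based probe FP-Rh / Doses: single nominal dose of 8.92 µM, 0.89% DMSO final / Timing: 45 min compound pre-incubation plus 60 min probe step, 25 °C / Signal: FP readout, ex 525 nm / em 598 nm / Control set: S159A mutant/DMSO as 100%, compound-well median as 0%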
HTRA1 inhibitor: HTRA1 (human) protease inhibition; 0.5% of 340,000 active; AID 504803; recombinant HTRA1, FP-rhodamine activity-based probe, fluorescence polarization; Q92743; inhibition, % at 5.96 µM; in the data active = inhibition above about 36%
SIAE primary: human SIAE inhibition, primary screen. SIAE FP-Rh probe binding, fluorescence polarization. 0.69% of 370,000 active. inhibition, % at 9.66 µM;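 active = inhibition above a cutoff: mean of compounds within the control limits plus 3 SD of those, cut at about 17% in these data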
TCR CD3 inh: blocks the human TCR-CD3 interaction | TAMRA-labeled TCR probe fluorescence, biochemical | inhibition, % at 9.4 µM | 0.37% of 360,000 active | AID 651800; in the data active = inhibition above about 19%;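 also: recombinant mutant TCR 2C K166C tagged with TAMRA read by polarization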
PRMT1 inh: inhibitors of human PRMT1 | Q99873 | recombinant PRMT1, activity-based probe fluorescence polarization | 1.3% of 370,000 active | inhibition, % at 2.79 µM;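 active = inhibition above about 21% made by adding two undisclosed values, limit read from the data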
Target sequence (Q99873 whole entry, looked up): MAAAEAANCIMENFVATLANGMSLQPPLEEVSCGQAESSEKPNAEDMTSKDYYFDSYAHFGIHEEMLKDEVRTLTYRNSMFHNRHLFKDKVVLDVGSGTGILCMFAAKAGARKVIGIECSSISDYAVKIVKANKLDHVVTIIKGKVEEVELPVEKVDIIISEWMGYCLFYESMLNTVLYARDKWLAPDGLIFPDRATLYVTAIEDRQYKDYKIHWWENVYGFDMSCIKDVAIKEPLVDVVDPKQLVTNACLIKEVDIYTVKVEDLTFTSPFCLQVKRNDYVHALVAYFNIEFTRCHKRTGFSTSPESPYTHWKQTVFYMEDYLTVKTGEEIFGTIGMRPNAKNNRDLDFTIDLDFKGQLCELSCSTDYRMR
PAD4 inh: PAD4 (human) enzyme inhibition; inhibition, % at 6.36 µM; recombinant PAD4, RCA probe fluorescence polarization; AID 485272; 0.41% of 330,000 active;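 active = percent inhibition above a cutoff equal to the mean of all tested compounds plus 3 SD, cut at about 15% in these data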
PRMT1 confirm: PRMT1 (human) inhibition, FP confirmation. inhibition, % at 2.79 µM. shares compounds with PRMT1 inh. 42% of 3,300 active. AID 687036. recombinant His-PRMT1, activity-based probe fluorescence polarization;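 active = mean inhibition across replicates above the hit cutoff derived for the earlier primary screen, cut at about 22% in these data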
ABHD4 confirm: ABHD4 (mouse) inhibition, FP confirmation; 55% of 1,800 active; shares compounds with mABHD4 FP; inhibition, % at 8.92 µM; purified mABHD4, FP-Rh probe fluorescence polarization;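 active = mean inhibition across replicates above the hit cutoff set in the primary screen, cut at about 30% in these data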
Each line names hits and unclear results; the compound was inactive in the other large screens (follow-up assays come after a bar, where shown); ! = not active in a repeat.

S=c1[nH]nc(Nc2cccc3ccccc23)s1	PRMT1 inh 55 (no result: HTRA1 inhibitor) | PRMT1 confirm 42
Cc1cccc(CS(=O)(=O)c2ncc(Cl)c(C(=O)Nc3c(C)cccc3C)n2)c1	PRMT1 inh 25 | PRMT1 confirm inactive
Nc1ccc2cc3[nH]c4cc(N)ccc4c3nc2c1	mABHD4 FP 36, PRMT1 inh 156 (no result: PAD4 inh) | PRMT1 confirm inactive | ABHD4 confirm 72
Cc1nc2sc(C(c3ccco3)N3CC(C)OC(C)C3)c(O)n2n1 (centres undefined)	PRMT1 inh 28.7 | PRMT1 confirm inactive
CCOC(=O)C1=CCN(S(=O)(=O)c2ccc(Br)cc2)C1c1cccc(Cl)c1 (centres undefined)	none (no result: HTRA1 inhibitor, PAD4 inh)
O=C(/C=C/c1ccco1)c1cccnc1	mABHD4 FP 36, PRMT1 inh 47 | PRMT1 confirm inactive | ABHD4 confirm inactive
COC(=O)C1CN(Cc2ccc(F)cc2)CCS(=O)(=O)N1Cc1ccc(OC)cc1 (centres undefined)	none (no result: HTRA1 inhibitor, TCR CD3 inh, PAD4 inh)
CCCCN1C[C@@H](COCc2ccccc2)Oc2cc(F)ccc2S1(=O)=O	none (no result: HTRA1 inhibitor, TCR CD3 inh, PAD4 inh)
COc1ccc(-c2cc(-c3ccco3)[nH]c(=O)c2C#N)cc1OC	PRMT1 inh 27 | PRMT1 confirm 27
Cc1nc(NS(=O)(=O)c2ccccc2)sc1NC(=O)Nc1ccccc1	none
O=C(N[C@@H](Cc1cccnc1)C(=O)N1CCC[C@H]1C(=O)NCCc1ccccc1Cl)c1cccs1	none (no result: HTRA1 inhibitor, PAD4 inh)
CCN(CC)CCCn1c(=S)[nH]c2cc(OC)c(OC)cc2c1=O	none
C[n+]1c2cc(N)ccc2cc2ccc(N)cc21	mABHD4 FP 30!, SIAE primary 25!, PRMT1 inh 147 (no result: PAD4 inh) | PRMT1 confirm 142 | ABHD4 confirm 43
S=C(Nc1ccc(Br)cc1)OCCN1CCCC12CCC(c1ccccc1)CC2 (centres undefined)	PRMT1 inh 51.8 (no result: HTRA1 inhibitor, TCR CD3 inh, PAD4 inh) | PRMT1 confirm 56.0
CNc1c(NS(=O)(=O)c2ccc(Cl)cc2)c(=O)oc2ccccc12	none
CC(=O)Nc1ccc(NC(=O)COC(=O)c2ccccc2SCC(=O)N2CCCC2)cc1	PRMT1 inh 28.9 | PRMT1 confirm 24.3
O=C(CN1CCc2onc(-c3ccc(-n4cc(COc5ccc([N+](=O)[O-])cc5)nn4)cc3)c2C1=O)N1CCOCC1	none (no result: HTRA1 inhibitor, TCR CD3 inh, PAD4 inh)
Cc1ccc2cc3c(N)c(C(=O)Nc4c(C)[nH]c(=O)[nH]c4=O)sc3nc2c1	PRMT1 inh 31 | PRMT1 confirm inactive
CNC(=O)c1nnsc1S(=O)(=O)c1ccc(Cl)cc1	PRMT1 inh 78 (no result: PAD4 inh) | PRMT1 confirm 72
C/C=C/COC(=O)c1[nH]c2c(c1C)C(=O)CC(c1ccco1)C2 (centres undefined)	mABHD4 FP 32, PRMT1 inh 43 | PRMT1 confirm inactive | ABHD4 confirm inactive
CCCCCCN1CCS(=O)(=O)N(Cc2ccc(C)cc2)C(C(=O)OC)C1 (centres undefined)	none (no result: HTRA1 inhibitor, TCR CD3 inh, PAD4 inh)
O=C(NCCCO)c1ccc2nc(-c3ccco3)c(-c3ccco3)nc2c1	mABHD4 FP 37, PRMT1 inh 34 (no result: PAD4 inh) | PRMT1 confirm 44 | ABHD4 confirm inactive
CCCCN=Cc1c(C)[nH]n(-c2ccccc2)c1=S	PRMT1 inh 26 | PRMT1 confirm inactive
COC(=O)[C@]12C[C@H](CC(=O)N3CCCC3)C(=O)N(Cc3ccco3)C1=C[C@H](C(C)(C)C)O[C@@H]2C	none (no result: HTRA1 inhibitor, TCR CD3 inh, PAD4 inh)
COc1cccc(-c2csc(NNC(=O)c3cccs3)n2)c1	PRMT1 inh 29 (no result: HTRA1 inhibitor) | PRMT1 confirm inactive
CCOc1cc(/C=N/NC(=O)c2ccc(=O)n(C)c2)ccc1O	none
Cc1ccc2c(c1)Sc1c(ccc3ccccc13)N2	mABHD4 FP 30, PRMT1 inh 26 | PRMT1 confirm inactive | ABHD4 confirm 38
Nc1sc2c(c1C(=O)c1ccccc1)CCCC2	none
O=c1c2c(-c3ccco3)csc2nc(SCc2cn3cccnc3n2)n1-c1ccccc1	PRMT1 inh 37 | PRMT1 confirm inactive
Cc1cc(Br)cn2c(Cc3ccsc3)c(-c3ccccc3)nc12	none (no result: HTRA1 inhibitor, PAD4 inh)
Cn1c(=O)[nH]c(=O)c2c1nc(SCC(=O)O)n2CCc1ccccc1	PRMT1 inh 26 | PRMT1 confirm inactive
COC(=O)CSc1n[nH]c(=S)s1	none
Cc1n[nH]c(=S)n(NC(=O)/C=C/C(=O)Nn2c(=S)[nH]nc(C)c2=O)c1=O	mABHD4 FP 38, PRMT1 inh 29 (no result: PAD4 inh) | PRMT1 confirm 30 | ABHD4 confirm inactive
CC(=O)c1sc2nc(-c3cccs3)ccc2c1N	PRMT1 inh 73 | PRMT1 confirm 29
CN1CC=C(c2ccccc2)N(c2ccc(Br)cc2)C1=O	none (no result: HTRA1 inhibitor, TCR CD3 inh, PAD4 inh)
O=C(O)CC(Sc1n[nH]c(=S)s1)C(=O)O (centres undefined)	PRMT1 inh 27 | PRMT1 confirm inactive
Oc1c(C(Nc2cccc(C(F)(F)F)c2)c2ccncc2)ccc2cccnc12 (centres undefined)	none
Cc1nc2sc(C(c3ccco3)N3CCN(c4ccccc4)CC3)c(O)n2n1 (centres undefined)	none
CCn1c2c(n(C(C)=O)c1=O)C[C@@H](c1ccccc1)[C@@H](C)[C@@H](C(=O)N1CCCC1)C2	none (no result: HTRA1 inhibitor, PAD4 inh)
S=C(c1ccc(Cl)cc1)N1CCN(Cc2ccccc2)CC1	none
CC1CC2=C(NC(=S)NC2c2ccccc2F)/C(=C/c2ccccc2F)C1 (centres undefined)	PRMT1 inh 49 | PRMT1 confirm inactive
CC(=O)N1CCN(c2nc(-c3ccco3)c3c(c2C#N)CC(C)(C)SC3)CC1	PRMT1 inh 46 | PRMT1 confirm inactive
O=C(Nc1ccccc1)OCCN1CCCC12CCC(c1ccccc1)CC2 (centres undefined)	none (no result: HTRA1 inhibitor, TCR CD3 inh, PAD4 inh)
C=CCc1cccc2cc(C(=O)Nc3cccc(C(=O)O)c3)c(=O)oc12	none (no result: HTRA1 inhibitor)
Cn1cc(Br)c(NC(=O)/C=C/C(=O)O)n1	PRMT1 inh 36 | PRMT1 confirm inactive
NC(=O)c1c(N)sc2c1CCCC2	PRMT1 inh 41 | PRMT1 confirm 29
CCOc1cc(/C=N/N=C2/NC(=O)C(CC(=O)O)S2)ccc1OCc1ccc(Cl)cc1 (centres undefined)	none
Nc1c(C(=O)C2CC2)sc2nc(-c3cccs3)cc(C(F)(F)F)c12	PRMT1 inh 32 | PRMT1 confirm inactive
Cc1cc(C)cc(N2C(=O)CC(Sc3ncn[nH]3)C2=O)c1 (centres undefined)	PRMT1 inh 29 | PRMT1 confirm 43
O=C(Nc1nnc(-c2ccc(Br)cc2)o1)c1ccco1	none (no result: mABHD4 FP, SIAE primary, TCR CD3 inh, PRMT1 inh)
CCCCS(=O)(=O)NCC1CCN(C(=O)C(=O)c2cc3ccccc3o2)CC1	none (no result: HTRA1 inhibitor, PAD4 inh)
